In ChEMBL document CHEMBL1132244, “Benzodiazepine receptor ligands. 4. Synthesis and pharmacological evaluation of 3-heteroaryl-8-chloropyrazolo[5,1-c][1,2,4] benzotriazine 5-oxides” (J Med Chem, 1999):

Columns and labels:
Mus musculus [1] = assay: Muscle relaxant effect measured by rotarod test at 0.1 mg/Kg dose in mice; type: functional
Mus musculus [2] = assay: The percentage time in light by the animals was calculated for the compound at a dose of 1 mg/kg in the light/dark box experiment*** indicates P<0.001.; type: functional
Mus musculus [3] = assay: Muscle relaxant effect measured by rotarod test at 1 mg/Kg dose in mice; type: functional
Mus musculus [4] = assay: The percentage time in light by the animals was calculated for the compound at a dose of 3 mg/kg in the light/dark box experiment.; type: functional
Mus musculus [5] = assay: Muscle relaxant effect measured by rotarod test at 0.3 mg/Kg dose in mice; type: functional
Mus musculus [6] = assay: The percentage time in light by the animals was calculated for the compound at a dose of 0.3 mg/kg in the light/dark box experiment.; type: functional
Mus musculus [7] = assay: The antianxiety activity for the compound at a dose of 0.3 mg/kg was evaluated as number of crosses by mice in the light/dark box experiment. p<0.05; type: functional
Mus musculus [8] = assay: The antianxiety activity for the compound at a dose of 1 mg/kg was evaluated as number of crosses by mice in the light/dark box experiment.; type: functional
Mus musculus [9] = assay: The antianxiety activity for the compound at a dose of 3 mg/kg was evaluated as number of crosses by mice in the light/dark box experiment.; type: functional
Mus musculus [10] = assay: Muscle relaxant effect measured by rotarod test at 3 mg/Kg dose in mice; type: functional
[11] = target: T1, GABA-A receptor; anion channel (Bos taurus) (UniProt P10063+P08220+P20237+P08219+P10064+P22300); assay: Percentage inhibition of [3H]Ro-151788 binding to GABA-A benzodiazepine receptor in bovine brain membrane at 10 uM; type: cell membranes
Summary of the method: (§1)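 Washed bovine cerebral cortex membranes, with endogenous GABA removed by Triton X-100/37 °C washes, incubated with ~0.2 nM [3H]Ro15-1788 (Kd 0.60 nM) in 50 mM Tris-citrate pH 7.4 for 90 min at 0 °C, then filtered. Nonspecific binding defined with 10 μM diazepam. Screening at 10 μM; Ki from IC50 by Cheng–Prusoff; five determinations, mean ± SEM.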

[12] = target: T1, GABA-A receptor; anion channel (Bos taurus); assay: The GABA ratio (GR) = IC50 compound + 10 uM GABA, performed in five independent experiments was calculated for the compound.; type: protein-complex assay
Summary of the method: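 [3H]Ro15-1788 displacement from GABA-depleted bovine cortex membranes (0.2 nM ligand, 90 min, 0 °C, Tris-citrate pH 7.4). IC50 measured without and with 10 μM GABA and the ratio taken; five independent experiments.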

[13] = target: GABA-A receptor; anion channel; assay: Displacement of [3H]Ro-151788 from GABA-A benzodiazepine receptor of bovine brain membranes; type: cell membranes, Bos taurus; summary of the method: as §1
[14] = target: T1, GABA-A receptor; anion channel (Bos taurus); assay: Percentage inhibition of [3H]Ro-151788 binding to GABA-A central benzodiazepine receptor in bovine brain membrane at 10 uM; type: cell membranes; summary of the method: as §1
Mus musculus [15] = assay: Antianxiety activity was measured based on light/dark box thus calculated % time in light of mice at 10 mg/kg dose; type: functional
Summary of the method: (§2)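 Male Swiss-Webster mice, 22–26 g, dosed orally with drug or 1% CMC vehicle (10 mL/kg), placed 30 min later in the centre of the lit side of a two-compartment light/dark box (60-W bulb 400 mm above the white floor). Time in the lit side and number of crossings counted over 5 min. Student's t-test.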

Mus musculus [16] = assay: Anticonvulsant activity against PTZ induced attacks at 10 mg/kg dose; type: functional
Mus musculus [17] = assay: Muscle relaxant effect measured by rotarod test at 100 mg/Kg dose in mice; type: functional
Summary of the method: (§3)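 Motor coordination on the rota rod in male Swiss-Webster mice (22–26 g) after oral dosing in 1% CMC (10 mL/kg), tested 30 min post-dose. Student's t-test.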

Mus musculus [18] = assay: (§4) Anticonvulsant activity against MES-induced hindlimb extension at 100 mg/kg dose; type: organism-based; set-up: dose 100 mg/kg; conditions: in vivo
Summary of the method: (§5)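 Male Swiss-Webster mice (22–26 g) received drug in 1% CMC (10 mL/kg) 30 min before maximal electroshock through transcorneal electrodes (40 mA, 50 Hz, 0.2 s). The end point was tonic hindlimb extension, and lethality was also noted. The incidence of non-convulsing mice was analysed by χ² test.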

Mus musculus [19] = assay: (§6) Anticonvulsant activity against MES-induced hindlimb extension at 30 mg/kg dose; type: ADME, organism-based; set-up: dose 30 mg/kg; conditions: in vivo; summary of the method: as §5
Mus musculus [20] = assay: Antianxiety activity was measured based on light/dark box thus calculated % time in light of mice at 100 mg/kg dose; type: functional; summary of the method: as §2
Mus musculus [21] = assay: Muscle relaxant effect measured by rotarod test at 30 mg/Kg dose in mice; type: functional; summary of the method: as §3
Mus musculus [22] = assay: (§7) Anticonvulsant activity against MES-induced hindlimb extension at 10 mg/kg dose; type: ADME, organism-based; set-up: dose 10 mg/kg; conditions: in vivo; summary of the method: as §5
Mus musculus [23] = assay: Antianxiety activity was measured based on light/dark box thus calculated no of crosses of mice at 10 mg/kg dose; type: functional; summary of the method: as §2
Mus musculus [24] = assay: Antianxiety activity was measured based on light/dark box thus calculated % time in light of mice at 30 mg/kg dose; type: functional; summary of the method: as §2
Mus musculus [25] = assay: Anticonvulsant activity against PTZ induced atacks at 100 mg/kg dose; type: functional
Mus musculus [26] = assay: Antianxiety activity was measured based on light/dark box thus calculated no of crosses of mice at 100 mg/kg dose; type: functional; summary of the method: as §2
Mus musculus [27] = assay: Antianxiety activity was measured based on light/dark box thus calculated no of crosses of mice at 30 mg/kg dose; type: functional; summary of the method: as §2
Mus musculus [28] = assay: Muscle relaxant effect measured by rotarod test at 10 mg/Kg dose in mice; type: functional; summary of the method: as §3
Mus musculus [29] = assay: Anticonvulsant activity against PTZ induced atacks at 30 mg/kg dose; type: functional
Mus musculus [30] = assay: as §4; type: functional
Mus musculus [31] = assay: as §7; type: functional
Mus musculus [32] = assay: as §6; type: functional

`CN1C(=O)CN=C(c2ccccc2)c2cc(Cl)ccc21` [DIAZEPAM] gave a No. of falls (Mus musculus [1]) of 0.23, a Time in light (Mus musculus [2]) of 144.9% and a No. of falls (Mus musculus [3]) of 0.73. The Time in light (Mus musculus [4]) was 211.1%, the No. of falls (Mus musculus [5]) was 0.56 and the Time in light (Mus musculus [6]) was 95.5%. For the same molecule, the No. of crosses (Mus musculus [7]) was 22, the No. of crosses (Mus musculus [8]) was 28.5 and the No. of crosses (Mus musculus [9]) was 16.5. It also gave a No. of falls (Mus musculus [10]) of 1.4.
With `Cc1n[nH]c(-c2cnn3c2n[n+]([O-])c2ccc(Cl)cc23)n1` the inhibition [11] was 15.2%.
`CN1C(=O)CN=C(c2ccccc2)c2cc(Cl)ccc21` showed a GR [12] of 1.5.
`[O-][n+]1nc2c(-n3cccc3)cnn2c2cc(Cl)ccc21` gave an inhibition [11] of 87.5%, a Ki [13] of 0.0615 µM and a GR [12] of 1.24.
Molecule `[O-][n+]1nc2c(-c3nc[nH]n3)cnn2c2cc(Cl)ccc21` has an inhibition [11] of 44.4%.
`[O-][n+]1nc2c(-c3cnoc3)cnn2c2cc(Cl)ccc21` showed an inhibition [11] of 66%.
Molecule `Clc1ccc2nnc3c(-c4cccs4)cnn3c2c1` has an inhibition [14] of 66%.
For `[O-][n+]1nc2c(-c3ccsc3)cnn2c2cc(Cl)ccc21`, the Time in flight (Mus musculus [15]) was 94.2%, the inhibition [11] was 100% and the Atttacks (Mus musculus [16]) was 18.2%. The No. of falls (Mus musculus [17]) was 0.15, the Lethality (Mus musculus [18]) was 18.2% and the Lethality (Mus musculus [19]) was 22.2%. The Time in flight (Mus musculus [20]) was 107.4%, the No. of falls (Mus musculus [21]) was 0.08 and the Lethality (Mus musculus [22]) was 28.6%. It also gave a No. of crosses (Mus musculus [23]) of 16.3, a Time in flight (Mus musculus [24]) of 104.3% and a Ki [13] of 0.0363 µM. The Atttacks (Mus musculus [25]) was 46.1%, the No. of crosses (Mus musculus [26]) was 15.3 and the No. of crosses (Mus musculus [27]) was 19. It also gave a No. of falls (Mus musculus [28]) of 0.43, an Atttacks (Mus musculus [29]) of 61.5% and an Extension (Mus musculus [30]) of 27.3%. The Extension (Mus musculus [31]) was 14.3%, the GR [12] was 1.23 and the Extension (Mus musculus [32]) was 33.3%.
`Cn1cnc(-c2cnn3c2n[n+]([O-])c2ccc(Cl)cc23)n1` gave an inhibition [11] of 0%.
Work on `Cc1nc(-c2cnn3c2n[n+]([O-])c2ccc(Cl)cc23)nn1C` yielded an inhibition [11] of 0%.
`O=C(N/C=N/O)c1cnn2c1n[n+]([O-])c1ccc(Cl)cc12` was tested, and the inhibition [11] was 0%.
